# Data reported in ChEMBL document CHEMBL1155942, “Synthesis and evaluation in vitro and in vivo of a 11C-labeled cyclooxygenase-2 (COX-2) inhibitor” (Bioorg Med Chem, 2008).
# Assays:
# [1] = test system: Blood; assay: Biodistribution in Wistar rat blood at ~20 MBq, iv after 5 mins; format: ADME, organism-based; conditions: in vivo
# Procedure, shortened: (§1)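 Male Wistar rats, housed under standard conditions. Each received about 20 MBq of radiotracer iv in 0.5 mL saline with 10% ethanol. Animals were killed at 5 or 60 min post injection, and organs were excised and weighed. Activity was gamma-counted, decay-corrected and calibrated against injected-tracer aliquots, then expressed as %ID/g. Mean ± SD, four animals per time point.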
# [2] = test system: Blood; assay: Biodistribution in Wistar rat blood at ~20 MBq, iv after 60 mins; format: ADME, organism-based; conditions: in vivo, 1 h; procedure, shortened: as §1
# [3] = test system: Brain; assay: Biodistribution in Wistar rat brain at ~20 MBq, iv after 5 mins; format: ADME, organism-based; conditions: in vivo; procedure, shortened: as §1
# [4] = test system: Brain; assay: Biodistribution in Wistar rat brain at ~20 MBq, iv after 60 mins; format: ADME, organism-based; conditions: in vivo, 1 h; procedure, shortened: as §1
# [5] = test system: Heart; assay: Biodistribution in Wistar rat heart at ~20 MBq, iv after 5 mins; format: ADME, organism-based; conditions: in vivo; procedure, shortened: as §1
# [6] = test system: Heart; assay: Biodistribution in Wistar rat heart at ~20 MBq, iv after 60 mins; format: ADME, organism-based; conditions: in vivo, 1 h; procedure, shortened: as §1
# [7] = test system: Lung; assay: Biodistribution in Wistar rat lung at ~20 MBq, iv after 5 mins; format: ADME, organism-based; conditions: in vivo; procedure, shortened: as §1
# [8] = test system: Lung; assay: Biodistribution in Wistar rat lung at ~20 MBq, iv after 60 mins; format: ADME, organism-based; conditions: in vivo, 1 h; procedure, shortened: as §1
# [9] = test system: Liver; assay: Biodistribution in Wistar rat liver at ~20 MBq, iv after 5 mins; format: ADME, organism-based; conditions: in vivo; procedure, shortened: as §1
# [10] = test system: Liver; assay: Biodistribution in Wistar rat liver at ~20 MBq, iv after 60 mins; format: ADME, organism-based; conditions: in vivo, 1 h; procedure, shortened: as §1
# [11] = test system: Spleen; assay: Biodistribution in Wistar rat spleen at ~20 MBq, iv after 5 mins; format: ADME, organism-based; conditions: in vivo; procedure, shortened: as §1
# [12] = test system: Spleen; assay: Biodistribution in Wistar rat spleen at ~20 MBq, iv after 60 mins; format: ADME, organism-based; conditions: in vivo, 1 h; procedure, shortened: as §1
# [13] = test system: Pancreas; assay: Biodistribution in Wistar rat pancreas at ~20 MBq, iv after 5 mins; format: ADME, organism-based; conditions: in vivo; procedure, shortened: as §1
# [14] = test system: Pancreas; assay: Biodistribution in Wistar rat pancreas at ~20 MBq, iv after 60 mins; format: ADME, organism-based; conditions: in vivo, 1 h; procedure, shortened: as §1
# [15] = test system: Adrenal; assay: Biodistribution in Wistar rat adrenal at ~20 MBq, iv after 5 mins; format: ADME, organism-based, Adrenal tissue; conditions: in vivo; procedure, shortened: as §1
# [16] = test system: Adrenal; assay: Biodistribution in Wistar rat adrenal at ~20 MBq, iv after 60 mins; format: ADME, organism-based, Adrenal tissue; conditions: in vivo, 1 h; procedure, shortened: as §1
# [17] = test system: Kidney; assay: Biodistribution in Wistar rat kidney at ~20 MBq, iv after 5 mins; format: ADME, organism-based; conditions: in vivo; procedure, shortened: as §1
# [18] = test system: Kidney; assay: Biodistribution in Wistar rat kidney at ~20 MBq, iv after 60 mins; format: ADME, organism-based; conditions: in vivo, 1 h; procedure, shortened: as §1
# [19] = test system: Thymus; assay: Biodistribution in Wistar rat thymus at ~20 MBq, iv after 5 mins; format: ADME, organism-based; conditions: in vivo; procedure, shortened: as §1
# [20] = test system: Thymus; assay: Biodistribution in Wistar rat thymus at ~20 MBq, iv after 60 mins; format: ADME, organism-based; conditions: in vivo, 1 h; procedure, shortened: as §1
# [21] = test system: Muscle tissue; assay: Biodistribution in Wistar rat muscle at ~20 MBq, iv after 5 mins; format: ADME, organism-based; conditions: in vivo; procedure, shortened: as §1
# [22] = test system: Muscle tissue; assay: Biodistribution in Wistar rat muscle at ~20 MBq, iv after 60 mins; format: ADME, organism-based; conditions: in vivo, 1 h; procedure, shortened: as §1
# [23] = test system: Harderian gland; assay: Biodistribution in Wistar rat harderian gland at ~20 MBq, iv after 5 mins; format: ADME, organism-based; conditions: in vivo; procedure, shortened: as §1
# [24] = test system: Harderian gland; assay: Biodistribution in Wistar rat harderian gland at ~20 MBq, iv after 60 mins; format: ADME, organism-based; conditions: in vivo, 1 h; procedure, shortened: as §1
# [25] = Biodistribution in Wistar rat brown adipose tissue at ~20 MBq, iv after 5 mins; format: ADME, organism-based; conditions: in vivo; procedure, shortened: as §1
# [26] = Biodistribution in Wistar rat brown adipose tissue at ~20 MBq, iv after 60 mins; format: ADME, organism-based; conditions: in vivo, 1 h; procedure, shortened: as §1
# [27] = Biodistribution in Wistar rat white adipose tissue at ~20 MBq, iv after 5 mins; format: ADME, organism-based; conditions: in vivo; procedure, shortened: as §1
# [28] = Biodistribution in Wistar rat white adipose tissue at ~20 MBq, iv after 60 mins; format: ADME, organism-based; conditions: in vivo, 1 h; procedure, shortened: as §1
# [29] = test system: Femur; assay: Biodistribution in Wistar rat femur at ~20 MBq, iv after 5 mins; format: ADME, organism-based; conditions: in vivo; procedure, shortened: as §1
# [30] = test system: Femur; assay: Biodistribution in Wistar rat femur at ~20 MBq, iv after 60 mins; format: ADME, organism-based; conditions: in vivo, 1 h; procedure, shortened: as §1
# [31] = test system: Testes; assay: Biodistribution in Wistar rat testes at ~20 MBq, iv after 5 mins; format: ADME, organism-based, Testis; conditions: in vivo; procedure, shortened: as §1
# [32] = test system: Testes; assay: Biodistribution in Wistar rat testes at ~20 MBq, iv after 60 mins; format: ADME, organism-based, Testis; conditions: in vivo, 1 h; procedure, shortened: as §1
# [33] = Metabolic stability in Wistar rat plasma at 30 MBq, iv after 1 min; format: ADME, organism-based; conditions: read-out: Stability
# Procedure, shortened: (§2)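 After iv radiotracer, arterial blood was drawn through a femoral artery catheter. Plasma was separated by centrifugation (3 min, 11,000g). Proteins were precipitated with ice-cold methanol (1.5 parts per part plasma) and centrifuged again. Supernatants were analysed by HPLC for the fraction of intact radiotracer over time.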
# [34] = Metabolic stability in Wistar rat plasma at 30 MBq, iv after 5 mins; format: ADME, organism-based; conditions: read-out: Stability; procedure, shortened: as §2
# [35] = Metabolic stability in Wistar rat plasma at 30 MBq, iv after 10 mins; format: ADME, organism-based; conditions: read-out: Stability; procedure, shortened: as §2
# [36] = Metabolic stability in Wistar rat plasma at 30 MBq, iv after 20 mins; format: ADME, organism-based; conditions: read-out: Stability; procedure, shortened: as §2
# [37] = Metabolic stability in Wistar rat plasma at 30 MBq, iv after 30 mins; format: ADME, organism-based; conditions: read-out: Stability; procedure, shortened: as §2
# [38] = Metabolic stability in Wistar rat plasma at 30 MBq, iv after 60 mins; format: ADME, organism-based; conditions: read-out: Stability; procedure, shortened: as §2
# [39] = Metabolic stability in human HT29 cells bearing mouse plasma at 20 MBq, iv after 1 min; format: ADME, organism-based, HT-29; conditions: read-out: Stability; procedure, shortened: as §2
# [40] = Metabolic stability in human HT29 cells bearing mouse plasma at 20 MBq, iv after 5 mins; format: ADME, organism-based, HT-29; conditions: read-out: Stability; procedure, shortened: as §2
# [41] = Metabolic stability in human HT29 cells bearing mouse plasma at 20 MBq, iv after 10 mins; format: ADME, organism-based, HT-29; conditions: read-out: Stability; procedure, shortened: as §2
# [42] = Metabolic stability in human HT29 cells bearing mouse plasma at 20 MBq, iv after 20 mins; format: ADME, organism-based, HT-29; conditions: read-out: Stability; procedure, shortened: as §2
# [43] = Metabolic stability in human HT29 cells bearing mouse plasma at 20 MBq, iv after 30 mins; format: ADME, organism-based, HT-29; conditions: read-out: Stability; procedure, shortened: as §2
# [44] = Metabolic stability in human HT29 cells bearing mouse plasma at 20 MBq, iv after 60 mins; format: ADME, organism-based, HT-29; conditions: read-out: Stability; procedure, shortened: as §2
smiles,measurement,setting,value
CS(=O)(=O)c1ccc(C2=C(c3ccc(O[11CH3])cc3)CCC2)cc1,Drug uptake,[1],0.23 % ID/g
same,Drug uptake,[2],0.18 % ID/g
same,Drug uptake,[3],0.59 % ID/g
same,Drug uptake,[4],0.11 % ID/g
same,Drug uptake,[5],0.5 % ID/g
same,Drug uptake,[6],0.16 % ID/g
same,Drug uptake,[7],0.59 % ID/g
same,Drug uptake,[8],0.19 % ID/g
same,Drug uptake,[9],1.35 % ID/g
same,Drug uptake,[10],0.76 % ID/g
same,Drug uptake,[11],0.32 % ID/g
same,Drug uptake,[12],0.21 % ID/g
same,Drug uptake,[13],0.78 % ID/g
same,Drug uptake,[14],0.52 % ID/g
same,Drug uptake,[15],1.33 % ID/g
same,Drug uptake,[16],0.57 % ID/g
same,Drug uptake,[17],0.62 % ID/g
same,Drug uptake,[18],0.26 % ID/g
same,Drug uptake,[19],0.64 % ID/g
same,Drug uptake,[20],0.2 % ID/g
same,Drug uptake,[21],0.32 % ID/g
same,Drug uptake,[22],0.11 % ID/g
same,Drug uptake,[23],1.06 % ID/g
same,Drug uptake,[24],0.42 % ID/g
same,Drug uptake,[25],1.89 % ID/g
same,Drug uptake,[26],0.67 % ID/g
same,Drug uptake,[27],0.53 % ID/g
same,Drug uptake,[28],0.52 % ID/g
same,Drug uptake,[29],0.34 % ID/g
same,Drug uptake,[30],0.19 % ID/g
same,Drug uptake,[31],0.2 % ID/g
same,Drug uptake,[32],0.09 % ID/g
same,remaining at 1 min,[33],97%
same,remaining at 5 min,[34],57%
same,remaining at 10 min,[35],35%
same,remaining at 20 min,[36],26%
same,remaining at 0.5 h,[37],22%
same,remaining at 1 h,[38],18%
same,remaining at 1 min,[39],95%
same,remaining at 5 min,[40],40%
same,remaining at 10 min,[41],17%
same,remaining at 20 min,[42],8%
same,remaining at 0.5 h,[43],5%
same,remaining at 1 h,[44],2%
